OX1R antag-1 = blocks the human orexin 1 receptor; 1.8% of 330,000 active; inhibition, % at 6.6 µM; AID 485270; O43613; OX1R-expressing cells, FRET antagonist read-out; in the data active means inhibition mostly above about 38%, no sharp cut-off; inactive means mostly below about 40%;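 further: 0% = agonist challenge alone and 100% = reference antagonist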
TAAR1 antagonist = human TAAR1 antagonism; Q96RJ0; CHO RD-HGA16 TAAR1, Fluo-8 calcium fluorescence, antagonist; inhibition, % at 3 µM; 1.5% of 360,000 active;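 active means inhibition above a per-plate cutoff, the mean inhibition of test compounds on that plate plus 3 SD, cut at about 49% in these data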;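 further: 0% = DMSO plus EC80 beta-PEA response and 100% = DMSO alone without agonist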
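Assay system: CHO-derived RD-HGA16 cells stably expressing human TAAR1 plus Gα16. Timing: 140 s kinetic read after compound, 140 s after agonist. Technique: kinetic Fluo-8 calcium fluorescence measurement. Measure: % inhibition of agonist calcium response.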
OX1R antag-2 = blocks the human orexin 1 receptor; inhibition, % at 5 µM; O43613; 0.43% of 330,000 active; CHO/OX1R cells, Fluo-8 calcium fluorescence, orexin A;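 active means inhibition above its plate's threshold, mean inhibition of all tested compounds on the plate plus 3 SD, cut at about 37% in these data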;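 further: 0% = orexin A challenge wells and 100% = SB-334867-A antagonist wells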
TAAR1 agonist = human TAAR1 agonism; activation, % at 3 µM; CHO RD-HGA16 TAAR1, Fluo-8 calcium fluorescence; vehicle wells 0%, saturating PEA agonist 100%; 0.99% of 360,000 active;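 active means activation above the mean activation of all test compounds in the run plus 3 SD, cut at about 38% in these data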
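System: CHO-derived RD-HGA16 cells with stable Gα16 and human TAAR1 / Times: 17-24 h plating, Fluo-8 75 min 37 °C, 30 min RT / Technique: calcium-sensitive Fluo-8 signal, excitation 470-495, emission 515-575 nm / Measure: % activation relative to PEA EC100 response / Benchmarks: DMSO and PEA EC100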
CHO parental Ca = counter-screen: ATP calcium response change in parental CHO cells. parental CHO-K1, ATP-induced calcium, Fluo-8 fluorescence. inhibition, % at 5.6 µM. 0.63% of 330,000 active. AID 463079;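 active means inhibition above that plate's mean sample inhibition plus 3 SD, cut at about 26% in these data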;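 further: 0% = ATP-challenged DMSO wells and 100% = DMSO wells without ATP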
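Assay system – parental CHO cells · Reagent – ATP stimulus · Detection – intracellular calcium via Fluo-8 no-wash fluorescent dye · Evaluation – percent inhibition of ATP-evoked calcium rise, normalized to controls · Controls – ATP wells versus no-ATP DMSO wells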
GalR3 antag = human GalR3 antagonism | HEK293 GalR3-CNG cAMP membrane potential fluorescence; galR3 body fused to GalR1 C-terminus | inhibition, % at 3 µM | 0.44% of 360,000 active | AID 651719;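 active means inhibition above the screen-wide average plus 3 SD, cut at about 13% in these data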;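 further: forskolin and galanin both at EC90 stimulate the cells; cAMP rise reported by CNG channel membrane potential dye signal; 0% = forskolin plus galanin with DMSO and 100% = forskolin alone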
Target sequence (O60755 1-299 limits assumed): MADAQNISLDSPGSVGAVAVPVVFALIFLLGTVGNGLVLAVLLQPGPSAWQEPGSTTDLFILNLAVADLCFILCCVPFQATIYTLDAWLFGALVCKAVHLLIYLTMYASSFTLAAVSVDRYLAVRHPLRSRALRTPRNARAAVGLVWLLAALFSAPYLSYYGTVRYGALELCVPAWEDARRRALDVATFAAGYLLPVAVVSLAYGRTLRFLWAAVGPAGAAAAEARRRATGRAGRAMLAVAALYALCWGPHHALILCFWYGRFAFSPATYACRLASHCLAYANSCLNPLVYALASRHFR
nonsel antag count = nonselective antagonist in TAAR1 antagonist counter-screen | inhibition, % at 3 µM | shares compounds with TAAR1 antagonist | 77% of 2,400 active | counterscreen cell line, calcium fluorescence, antagonist mode; in the data active means inhibition above about 22%;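 further: CHO-Ga16 host cells stimulated with ATP at an EC80 level; 0% = agonist EC80 plus vehicle and 100% = vehicle without agonist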
TAAR1 ant conf = human TAAR1 antagonism, confirmed; AID 651785; inhibition, % at 3 µM; 40% of 2,400 active; TAAR1-expressing cells, fluorescence antagonist read-out; shares compounds with TAAR1 antagonist; in the data active means inhibition above about 49%;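 further: CHO-Ga16 host cells challenged with agonist PEA near its EC80; 0% = agonist at EC80 plus vehicle and 100% = vehicle with no agonist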
Ga16 nonsel ag = nonselective Ga16 agonist in TAAR1 antagonist counter-screen; AID 651953; activation, % at 3 µM; Ga16-expressing cells, calcium fluorescence, agonist counterscreen; 18% of 2,400 active; shares compounds with TAAR1 antagonist; in the data active means activation above about 12%;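 further: 0% = vehicle wells and 100% = saturating stimulus response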
TAAR1 ag counter = activates human TAAR1 in antagonist counter-screen. shares compounds with TAAR1 antagonist. hTAAR1 cell line, fluorescence activation, agonist mode. activation, % at 3 µM. 2% of 2,400 active; in the data active means activation above about 37%;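 further: CHO cells stably expressing TAAR1 with calcium dye readout; 0% = DMSO vehicle and 100% = full agonist response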
An asterisk follows results filed as active; / = no result shown. Compounds with a hit are over-represented: about 4.2% of the library has one in this group of screens.

SMILES | OX1R antag-1 | TAAR1 antagonist | OX1R antag-2 | TAAR1 agonist | CHO parental Ca | GalR3 antag | nonsel antag count | TAAR1 ant conf | Ga16 nonsel ag | TAAR1 ag counter
Cc1ccc(C(=O)Nc2ccc(S(=O)(=O)NCc3ccco3)cc2)cc1 | 11.1 | -11.7 | 6.6 | 7.3 | -1.1 | 1.5 | / | / | / | /
O=C(NCCn1cc(SCc2ccccc2)c2ccccc21)c1c(F)cccc1F | 35.8 | 85.4* | 7.7 | 1.9 | 70.0* | / | 32.2* | 47.1 | 3.7 | -1.0
O=C(CSc1ccccn1)N1CCN(c2cccc(Cl)c2)CC1 | 15.2 | -7.9 | -15.6 | 8.2 | -17.9 | -9.0 | / | / | / | /
CCC(Sc1ncccc1C(=O)O)C(=O)N1CCOCC1 (stereo not drawn) | 16.3 | 12.9 | -4.9 | 9.4 | -3.7 | -6.1 | / | / | / | /
CS(=O)(=O)c1ccc(C(=O)Nc2cc(S(C)(=O)=O)ccc2Cl)cc1 | 16.9 | 3.5 | -2.1 | 4.8 | -7.6 | -1.9 | / | / | / | /
CN(CC(=O)Nc1cccc(F)c1)CC(=O)Nc1cccc(S(=O)(=O)N2CCCCCC2)c1 | 0.3 | 60.5* | -20.2 | 20.2 | -8.2 | 10.2 | 21.2 | 44.3 | 12.4* | 15.0
CCOC(=O)[C@@H]1[C@H]2COc3ccccc3[C@@H]2N2C(=O)N(c3ccc(C(F)(F)F)cc3)C(=O)[C@@]12C | 3.5 | 5.5 | -19.1 | 18.3 | -16.7 | -5.6 | / | / | / | /
CCOC(=O)C1(Cc2cccc(F)c2)CCN(C(=O)C2CCC2)CC1 | 11.1 | 104.9* | -17.2 | 5.8 | -3.7 | -7.1 | 13.9 | -3.1 | 5.2 | 6.5
CCOc1ccccc1NC(=O)c1cc(-c2ccccn2)nc2ccccc12 | 15.9 | 55.4* | -16.8 | 26.2 | -12.7 | -7.6 | 20.5 | 45.8 | 8.9 | 6.5
Cc1ccc(S(=O)(=O)N2CCOCC2)cc1NC(=O)COc1ccc(C(=O)c2ccccc2)cc1 | 11.8 | 81.5* | 19.6 | 22.8 | 3.6 | -2.9 | 36.9* | 58.6* | 13.7* | 12.9
COc1cc(-c2nnc(SCC(=O)c3ccc(C)cc3)o2)cc(OC)c1OC | 11.5 | 54.2* | -16.6 | 3.7 | -32.8 | -4.0 | 26.2* | 27.9 | 4.0 | 1.1
COC(=O)Nc1sc2c(c1C(=O)NCc1ccco1)CCCC2 | 10.2 | 106.6* | -20.3 | -3.2 | -11.3 | -6.0 | 6.0 | -8.1 | 4.2 | 4.7
COC(=O)C1=COC(OC2OC(CO)C(O)C(O)C2O)C2C1C=CC2(O)CO (stereo not drawn) | 16.6 | -25.9 | -6.9 | 2.1 | 1.3 | -6.6 | / | / | / | /
CCOC(=O)/C=C/C(=O)Nc1ccccc1C(=O)NC1CCCCC1 | 13.3 | -18.4 | -38.0 | 4.4 | -18.7 | -6.2 | / | / | / | /
Cc1ccc(S(=O)(=O)N2Cc3ccccc3CC2C(=O)Nc2ccc3c(c2)OCO3)cc1 (stereo not drawn) | 20.1 | 15.6 | -14.4 | 2.9 | -12.4 | -5.0 | / | / | / | /
c1ccc2c(c1)OCC(c1csc3ncnc(N4CCOCC4)c13)O2 (stereo not drawn) | 23.8 | 20.8 | -2.1 | 19.1 | 0.3 | -1.2 | / | / | / | /
Cc1cccc(C)c1-c1ccc(CN2C(CC(C)C)C(=O)N(Cc3cn(CCO)nn3)CCS2(=O)=O)cc1 (stereo not drawn) | / | 90.2* | / | 33.6 | / | -1.9 | 53.0* | 67.3* | 20.8* | 18.6
CCSc1nc2ccccc2c(=O)n1CCc1ccc(OC)c(OC)c1 | 15.6 | 61.2* | -30.5 | 4.3 | -19.7 | -6.3 | 29.8* | 43.5 | 4.1 | 6.9
COC(=O)c1ncn(C2OC(COC(C)=O)C(OC(C)=O)C2OC(C)=O)n1 (stereo not drawn) | 12.3 | 7.5 | -2.7 | 0.2 | -6.8 | -0.7 | / | / | / | /
CC1(Cc2ccccc2Cl)C(=O)Nc2c(Cl)ccc(Cl)c21 (stereo not drawn) | / | 56.8* | / | 3.0 | / | -6.3 | 0.0 | 31.9 | 15.3* | 31.7

Screening results: PubChem BioAssay, The Scripps Research Institute Molecular Screening Center
